The subject of data set [1] is Trypanosoma cruzi. Kind of data set: Antitrypanosomal activity against Trypanosoma cruzi MHOM/Pe/2011/Arequipa DTU 5 trypamastigotes infected in Balb/c mouse assessed as reduction in parasitaemia reactivation in adipose tissue at 100 mg/kg, po pretreated once daily for 5 consecutive days starting from day 75 post infection followed by cyclophosphamide-induced immunosuppression on day 100 post infection every 4 days for a maximum of 3 doses measured on day 127 post infection by PCR method. The format is functional. Further details: scale not given: the % may be the effect or the level left. In outline: (§1)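 Necropsy on day 127 pi after oral treatment and cyclophosphamide immunosuppression. Tissue DNA was amplified by PCR targeting the ~300 bp T. cruzi SOD gene, 200 nM each primer, 30 cycles with 55.5 °C annealing. Products run on 2 % agarose; positive organs counted out of six mice.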

The test system of data set [2] is Mus musculus. Kind of data set: Nephrotoxicity in Balb/c mouse infected with Trypanosoma cruzi MHOM/Pe/2011/Arequipa DTU 5 trypamastigotes assessed as decrease in uric acid level in serum at […], po once daily for 5 consecutive days starting from day 75 post infection measured on day 127 post infection by biochemical analysis relative to control. On the set-up: scale not given: the % may be the effect or the level left. The format is toxicity, organism-based. The following applies: in vivo.

In data set [3] the test system is Trypanosoma cruzi. Kind of data set: Antitrypanosomal activity against Trypanosoma cruzi MHOM/Pe/2011/Arequipa DTU 5 trypamastigotes infected in Balb/c mouse assessed as reduction in parasitaemia reactivation in bone marrow tissue at 20 mg/kg, po pretreated once daily for 5 consecutive days starting from day 10 post infection followed by cyclophosphamide-induced immunosuppression on day 100 post infection every 4 days for a maximum of 3 doses measured on day 127 post infection by PCR method. The format is functional. Further details: scale not given: the % may be the effect or the level left. The method, boiled down: as §1

For data set [4], the system named is Mus musculus. Kind of data set: Nephrotoxicity in Balb/c mouse infected with Trypanosoma cruzi MHOM/Pe/2011/Arequipa DTU 5 trypamastigotes assessed as change in uric acid level in serum at 20 mg/kg, po once daily for 5 consecutive days starting from day 10 post infection measured on day 127 post infection by biochemical analysis relative to control. The conditions noted are these: in vivo. The format is toxicity, organism-based.

For data set [5], the system named is Mus musculus. Kind of data set: Cardiotoxicity in Balb/c mouse infected with Trypanosoma cruzi MHOM/Pe/2011/Arequipa DTU 5 trypamastigotes assessed as change in ratio of creatine kinase in muscle to brain at 20 mg/kg, po once daily for 5 consecutive days starting from day 10 post infection measured on day 16 post infection by biochemical analysis relative to control. The format is toxicity, organism-based. The conditions noted are these: in vivo. In outline:
(§2)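 Serum clinical chemistry in Arequipa-infected female BALB/c mice. Oral 20 mg·kg-1 per day for 5 days, started day 10 or day 75 pi. Samples taken at day 16 pi or day 81 pi, and on necropsy day. Markers: CK-MB and LDH (U/L), AST, ALT and alkaline phosphatase (U/L), total bilirubin. Results scored relative to infected untreated controls; uninfected reference n = 15.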

Data set [6] relates to Mus musculus. Kind of data set: Hepatotoxicity in Balb/c mouse infected with Trypanosoma cruzi MHOM/Pe/2011/Arequipa DTU 5 trypamastigotes assessed as decrease in alkaline phosphatase level at […], po once daily for 5 consecutive days starting from day 75 post infection measured on day 81 post infection by biochemical analysis relative to control. The class given is toxicity, organism-based. Further details: scale not given: the % may be the effect or the level left. The conditions noted are these: in vivo. In outline:
as §2

SMILES strings stand for the structures.

On to `COc1ccc(C(=O)CCN2CCN(c3ccc(Cl)cc3)CC2)cc1`, for which the Activity in the data set on Trypanosoma cruzi [1] was 78%.

Turning to `COc1ccc(C(=O)CCN2CCN(c3ccc([N+](=O)[O-])cc3)CC2)cc1`, in the data set on Mus musculus [2], the Activity entry is “<= 30%”.

Turning to `O=C(Cn1ccnc1[N+](=O)[O-])NCc1ccccc1` [BENZNIDAZOLE], the values for the Activity in the data set with Trypanosoma cruzi [3], with Mus musculus [4] and with Mus musculus [5] were 33%, less than 10% and less than 10%, respectively.

As for `COc1ccc(C(=O)CCN2CCN(c3ccc(F)cc3)CC2)cc1`, in the data set on Mus musculus [6], the Activity result is listed as “<= 10%”.

These data come from ChEMBL document CHEMBL4118256, “Second Generation of Mannich Base-Type Derivatives with in Vivo Activity against Trypanosoma cruzi” (J Med Chem, 2018).
